Measurements: ChEMBL document CHEMBL4011589, “Discovery of novel furanone derivatives as potent Cdc7 kinase inhibitors” (Eur J Med Chem, 2017)

What was measured:
[1] = biological target: CDC7/DBF4 (Cell division cycle 7-related protein kinase/Activator of S phase kinase) (Homo sapiens, UniProt O00311); assay: Inhibition of recombinant human Cdc7 (1 to 574 residues)/human N-terminal GST-tagged ASK (1 to 674 residues) expressed in baculovirus expression system using FITC-labeled MCM2 peptide as substrate measured after 5 hrs in presence of 5 uM ATP
How it was run: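 Cdc7 enzymatic assay with 5 µM ATP. IC50 values are the mean of duplicate measurements.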

[2] = Stability in human liver microsomes assessed as compound remaining at 1 uM in presence of NADPH after 30 mins by LC-MS/MS analysis; format: ADME, microsome; settings: read-out: Stability
How it was run: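 Human liver microsomes are incubated with compound for 30 min. The read-out is the percentage of parent compound remaining.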

[3] = Stability of the compound under basic condition; format: physicochemical
[4] = biological target: CDC7/DBF4 (Cell division cycle 7-related protein kinase/Activator of S phase kinase) (Homo sapiens) (UniProt Q9UBU7+O00311); assay: Ratio of IC50 for recombinant human Cdc7 (1 to 574 residues)/human N-terminal GST-tagged ASK (1 to 674 residues) expressed in baculovirus expression system in presence of […] to IC50 for recombinant human Cdc7 (1 to 574 residues)/human N-terminal GST-tagged ASK (1 to 674 residues) expressed in baculovirus expression system in presence of 5 uM ATP
Mus musculus = organism: Mus musculus; assay: Stability in mouse liver microsomes assessed as compound remaining at 1 uM in presence of NADPH after 30 mins by LC-MS/MS analysis
[5] = Stability of the compound in 50% KOH; format: physicochemical

SMILES | IC50 [1] [nM] | also measured
CCOC(=O)C1=C(Nc2ccccc2)O/C(=C\c2ccc(O)c(C)c2)C1=O | 1200 | 
NC(=O)C1=C(Nc2ccccc2)O/C(=C\c2c[nH]c3ncccc23)C1=O | > 10000 | 
O=C1C(C(=O)N2CCCCC2)=C(Nc2ccccc2)O/C1=C\c1c[nH]c2ncccc12 | 890 | 
CCOC(=O)C1=C(Nc2ccccc2)O/C(=C\c2c[nH]c3ncc(Cl)cc23)C1=O | 44 | 
CCOC(=O)C1=C(Nc2ccccc2)S/C(=C\c2c[nH]c3ncccc23)C1=O | > 10000 | 
CCOC(=O)C1=C(Nc2ccc(F)cc2)O/C(=C\c2c[nH]c3ncccc23)C1=O | 4.3 | remaining at 0.5 h, 1 µM [2]: 52%
CCOC(=O)C1=C(Nc2ccccc2)O/C(=C\c2ccc3c(c2)OCO3)C1=O | 3200 | 
O=C(O)C1=C(Nc2ccccc2)O/C(=C\c2c[nH]c3ncccc23)C1=O | 9.9 | 
CCOC(=O)C1=C(Nc2ccc(OC)cc2)O/C(=C\c2c[nH]c3ncccc23)C1=O | 4.9 | remaining at 0.5 h, 1 µM [2]: 33%
CCNC(=O)C1=C(Nc2ccccc2)O/C(=C\c2c[nH]c3ncccc23)C1=O | 1600 | 
CCOC(=O)C1=C(Nc2ccccc2)O/C(=C\c2c[nH]c3ncccc23)C1=O | 3.3 to 3.8 | Stability [3]: Stable; remaining at 0.5 h, 1 µM [2]: 23%; Ratio IC50 [4]: 21; remaining at 0.5 h, 1 µM (Mus musculus): 7.9%; Stability [5]: Unstable
